Measurements: ChEMBL document CHEMBL1833790, “N-(2-{3-[3,5-bis(trifluoromethyl)phenyl]ureido}ethyl)-glycyrrhetinamide (6b): a novel anticancer glycyrrhetinic acid derivative that targets the proteasome and displays anti-kinase activity” (J Med Chem, 2011)
Active and inactive are the calls of the source. No cut-off for these calls is given here. Peptide text beside a SMILES is read from it. * marks the point of attachment. Cbz = O=C(OCc1ccccc1)*

Experiments:
[1] = molecular target: T1, Peroxisome proliferator-activated receptor gamma (Homo sapiens) (UniProt P37231); experiment: Activation of PPARgamma activity in human U373 cells at 60 uM after 6 hrs by spectrophotometric analysis relative to control; assay type: cell-based; conditions: U-373MG ATCC
T1 sequence (whole entry): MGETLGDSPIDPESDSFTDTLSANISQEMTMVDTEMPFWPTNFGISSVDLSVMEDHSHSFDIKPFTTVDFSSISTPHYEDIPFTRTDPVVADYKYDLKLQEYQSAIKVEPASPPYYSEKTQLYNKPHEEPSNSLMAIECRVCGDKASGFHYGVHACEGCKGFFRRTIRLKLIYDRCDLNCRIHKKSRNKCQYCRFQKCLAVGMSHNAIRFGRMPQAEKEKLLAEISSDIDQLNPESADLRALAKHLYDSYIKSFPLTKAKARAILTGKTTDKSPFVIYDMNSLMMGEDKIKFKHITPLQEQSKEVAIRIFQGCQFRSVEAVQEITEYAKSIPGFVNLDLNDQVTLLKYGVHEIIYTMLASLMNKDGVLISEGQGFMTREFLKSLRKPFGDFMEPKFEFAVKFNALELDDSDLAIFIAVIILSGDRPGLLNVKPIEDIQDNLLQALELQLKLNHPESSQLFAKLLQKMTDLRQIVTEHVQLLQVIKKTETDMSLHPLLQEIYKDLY
In short: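 U373 glioblastoma cells were exposed for 6 h. Nuclear extracts were prepared by hypotonic buffer, NP-40 lysis and a protease-inhibitor extraction buffer. Extracts were bound overnight at 4 °C in a PPAR-γ transcription-factor plate, then probed with primary antibody and HRP anti-rabbit secondary, 1 h each at room temperature. Developer ran 45 min, read at 450 nm. Triplicates, mean ± SD versus control.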

U-373MG ATCC [2] = experiment: Inhibition of chymotrypsin-like activity of 20S proteasome in human U373 at 7 uM after 2 days by bioluminescence assay; assay type: cell-based
In short: (§1)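 U373 GBM cells seeded at 5000 cells/mL and grown 48 h, then treated for two days. Cells washed in PBS and permeabilised with 0.025% digitonin. Proteasome-Glo reagent added with Suc-LLVY-Glo (chymotrypsin-like), Z-LRR-Glo (trypsin-like) or Z-nLPnLD-Glo (caspase-like) substrate. Luminescence read after 10 min in the dark and normalised to a parallel MTT viability assay; triplicates. MG-132 at 0.5 μM used as reference.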

U-373MG ATCC [3] = experiment: Inhibition of trypsin-like activity of 20S proteasome in human U373 cells at 7 uM after 2 days by bioluminescence assay; assay type: cell-based; in short: as §1
U-373MG ATCC [4] = experiment: Inhibition of caspase-like activity of 20S proteasome in human U373 cells at 7 uM after 2 days by bioluminescence assay; assay type: cell-based; in short: as §1
U-373MG ATCC [5] = experiment: Inhibition of chymotrypsin-like activity of 20S proteasome in human U373 cells at 60 uM after 2 days by bioluminescence assay; assay type: cell-based; in short: as §1
U-373MG ATCC [6] = experiment: Inhibition of trypsin-like activity of 20S proteasome in human U373 cells at 60 uM after 2 days by bioluminescence assay; assay type: cell-based; in short: as §1
U-373MG ATCC [7] = experiment: Inhibition of caspase-like activity of 20S proteasome in human U373 cells at 60 uM after 2 days by bioluminescence assay; assay type: cell-based; in short: as §1
U-373MG ATCC [8] = experiment: Inhibition of chymotrypsin-like activity of 20S proteasome in human U373 cells at 0.5 uM after 2 days by bioluminescence assay; assay type: cell-based; in short: as §1
U-373MG ATCC [9] = experiment: Inhibition of trypsin-like activity of 20S proteasome in human U373 cells at 0.5 uM after 2 days by bioluminescence assay; assay type: cell-based; in short: as §1
U-373MG ATCC [10] = experiment: Inhibition of caspase-like activity of 20S proteasome in human U373 cells at 0.5 uM after 2 days by bioluminescence assay; assay type: cell-based; in short: as §1
[11] = Chemical stability of the compound in MEM cell culture medium after 7 days by HPLC analysis; assay type: physicochemical; conditions: read-out: Stability
In short: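 Compound incubated in MEM culture medium at 37 °C for 7 days, then analysed by HPLC on RX-C8 (5 μm) column with MeOH–water 90:10 (0.1% TFA), diode-array detection. Expressed as % of incubated compound recovered.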

A549 = experiment: Growth inhibition in apoptosis-resistant human A549 after 3 days by MTT assay; assay type: functional; conditions: A549, 72 h
In short: (§2)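 Cells grown in RPMI with 10% heat-inactivated FCS, 4 mM glutamine, gentamicin and penicillin–streptomycin. Drug exposure 3 days, growth read by MTT colorimetric assay. Nine concentrations from 0.01 to 100 μM in semilog steps, six replicates each; IC50 derived per cell line.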

SK-MEL-28 = experiment: Growth inhibition in apoptosis-resistant human SK-MEL-28 after 3 days by MTT assay; assay type: functional; conditions: SK-MEL-28, 72 h; in short: as §2
T98G = experiment: Growth inhibition in apoptosis-resistant human T98G after 3 days by MTT assay; assay type: functional; conditions: 72 h; in short: as §2
[12] = Growth inhibition in apoptosis-resistant human U373 after 3 days by MTT assay; assay type: functional, U-373MG ATCC; conditions: U373 MG, 72 h; in short: as §2
Hs 683 = experiment: Growth inhibition in apoptosis-sensitive human Hs683 after 3 days by MTT assay; assay type: functional; conditions: Hs 683, 72 h; in short: as §2
PC-3 = experiment: Growth inhibition in apoptosis-sensitive human PC3 after 3 days by MTT assay; assay type: functional; conditions: PC-3, 72 h; in short: as §2
MCF7 = experiment: Growth inhibition in apoptosis-sensitive human MCF7 after 3 days by MTT assay; assay type: functional; conditions: MCF7, 72 h; in short: as §2
B16-F10 = experiment: Growth inhibition in mouse B16F10 after 3 days by MTT assay; assay type: functional; conditions: B16-F10, 72 h; in short: as §2

Activity [1] | remaining at 168 h [11] [%] | GI50 (A549) [µM] | GI50 (SK-MEL-28) [µM] | GI50 (PC-3) [µM] | GI50 (MCF7) [µM] | GI50 (B16-F10) [µM] | SMILES | inhibition (U-373MG ATCC [2]) | inhibition (U-373MG ATCC [3]) | inhibition (U-373MG ATCC [4]) | inhibition (U-373MG ATCC [5]) | inhibition (U-373MG ATCC [6]) | inhibition (U-373MG ATCC [7]) | inhibition (U-373MG ATCC [8]) | inhibition (U-373MG ATCC [9]) | inhibition (U-373MG ATCC [10]) | GI50 (T98G) [µM] | GI50 [12] [µM] | GI50 (Hs 683) [µM]
Active | 90 | 31 | > 100 | 31 | 59 | 30 | CC1(C)[C@@H](O)CC[C@]2(C)[C@H]3C(=O)C=C4[C@@H]5C[C@@](C)(C(=O)NCCN)CC[C@]5(C)CC[C@@]4(C)[C@]3(C)CC[C@@H]12 | Active | Active | Active | Active | Active | Active | Active | Active | Active | > 100 | 32 | 58
 |  |  |  |  |  |  | CC(C)C[C@@H](C=O)NC(=O)[C@H](CC(C)C)NC(=O)[C@H](CC(C)C)NC(=O)OCc1ccccc1 (Cbz-Leu-Leu-Leu-aldehyde) | Active | Active | Active | Active | Active | Active | Active | Active | Active |  |  | 
 | 99 | 37 | 38 | 47 | 30 | 31 | CSc1ccc(C(=O)NCCNC(=O)[C@@]2(C)CC[C@]3(C)CC[C@]4(C)C(=CC(=O)[C@@H]5[C@@]6(C)CC[C@H](O)C(C)(C)[C@@H]6CC[C@]54C)[C@@H]3C2)cc1 |  |  |  |  |  |  |  |  |  | 54 | 37 | 36
 | 95 | 33 | 82 | 33 | 31 | 32 | CC1(C)[C@@H](O)CC[C@]2(C)[C@H]3C(=O)C=C4[C@@H]5C[C@@](C)(C(=O)NCCc6ccc(F)cc6)CC[C@]5(C)CC[C@@]4(C)[C@]3(C)CC[C@@H]12 |  |  |  |  |  |  |  |  |  | 46 | 42 | 56
